ERb SRC1 inh – ER-beta (human) coactivator binding inhibition; hit rate 1.3% among 86,000; TR-FRET ER-beta LBD / SRC1-Cy5 peptide binding; receptor agonist-loaded with 1 µM estradiol; Q92731; AID 633; inhibition, % at 25.6 µM;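 active means compounds whose percent inhibition of the receptor-coactivator binding signal exceeds about 50% in the single-dose screen, limit read from the data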;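 further: 0% = receptor plus peptide wells without compound and 100% = peptide-only wells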
SF-1 act – activates the human nuclear receptor SF-1; Q13285; CHO-K1 Gal4-SF-1 LBD luciferase reporter; % increase over DMSO SF-1-specific signal; activation, % at 10 µM; hit rate 1.9% among 65,000; AID 522;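 active means activation above the mean activation of all tested compounds plus 3 SD, cut at about 50% in these data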
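material = CHO-K1 cells with Gal4–hSF-1 LBD chimera plus Gal4-driven luciferase | compound = 10 µM single point, 1% DMSO | incubation = 20 h compound exposure at 37 °C after 1 h cell settling | measured by = SteadyLite luciferase luminescence | evaluation = percent activation relative to DMSO median and mock-transfected background | control set = DMSO negative control and −SF1 background wells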
Pyk2 oligo antag – blocks oligomerization of human Pyk2 in cells. AID 1347419. Q14289. z-score (the deposit names both 25 µM and 10 µM). Q293 cells, Pyk2 FERM NanoBiT luminescence; stronger effect = lower value. hit rate 0.83% among 99,000;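 active means Z-score of -3 or lower, scaled per plate to the spread of control and sample wells; inactive means z-score above -3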;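 further: negative z-score means lost luminescence so less FERM oligomerization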
ERa coact inh – blocks coactivator binding to human estrogen receptor alpha; hit rate 1.7% among 86,000; P03372; TR-FRET ER-alpha LBD / SRC-1 peptide, estradiol-bound; inhibition, % at 25.6 µM; AID 629; in the data active means inhibition above about 50%;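 further: 0% = receptor plus peptide control and 100% = peptide only without receptor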
Target sequence (P03372 whole entry, looked up, the tested form may be a part): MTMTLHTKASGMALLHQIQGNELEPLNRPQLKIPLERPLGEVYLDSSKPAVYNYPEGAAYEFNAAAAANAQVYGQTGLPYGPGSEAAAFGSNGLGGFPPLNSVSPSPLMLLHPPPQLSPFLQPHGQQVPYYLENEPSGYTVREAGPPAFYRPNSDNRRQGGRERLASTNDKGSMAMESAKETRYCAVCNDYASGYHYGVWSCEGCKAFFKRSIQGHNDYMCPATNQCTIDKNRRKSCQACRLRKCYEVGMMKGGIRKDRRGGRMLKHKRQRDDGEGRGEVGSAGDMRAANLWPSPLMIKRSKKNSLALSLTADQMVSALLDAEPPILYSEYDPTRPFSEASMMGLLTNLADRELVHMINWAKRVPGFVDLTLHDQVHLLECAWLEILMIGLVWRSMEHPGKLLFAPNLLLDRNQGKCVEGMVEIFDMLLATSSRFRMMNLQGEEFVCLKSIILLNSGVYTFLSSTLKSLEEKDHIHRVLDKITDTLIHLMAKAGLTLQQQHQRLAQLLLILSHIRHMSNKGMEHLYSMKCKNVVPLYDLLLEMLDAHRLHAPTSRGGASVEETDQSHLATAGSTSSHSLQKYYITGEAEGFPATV
ERa SRC1 pot – ER-alpha (human) coactivator binding potentiation; hit rate 1.3% among 86,000; coactivator binding (% of control), % at 25.6 µM; AID 639; P03372; TR-FRET ERalpha-LBD/SRC-Cy5 coactivator binding, 2 h; 100 = basal binding, no effect; in the data active means activity above about 200%;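 further: binding measured in presence of low estradiol as agonist stimulus; 0% = peptide alone without receptor and 100% = receptor with peptide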
RORA act – activates the human nuclear receptor RORA; P35398; CHO-K1 Gal4-RORA LBD luciferase reporter, luminescence; percent increase over mock-subtracted basal signal; activation, % at 10 µM; hit rate 1.5% among 65,000; AID 560;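 active means activation above the mean of all tested compounds plus 3 SD, cut at about 49% in these data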;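 further: 0% = DMSO-treated RORA cells and 100% = added signal equal to DMSO minus mock-transfected cells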
* marks the source's active call; other numbers are inactive results; . = no result shown; [ ] = remark or other dose. Hits are enriched below; roughly 4.8% of the tested compounds scored in any of these assays.

SMILES | ERb SRC1 inh | SF-1 act | Pyk2 oligo antag | ERa coact inh | ERa SRC1 pot | RORA act
O=C(COc1ccc([N+](=O)[O-])cc1)Nc1ccc(C(=O)NCc2cccnc2)cc1 | . | . | 1.1 | . | . | .
C=CCn1c(-c2ccc(S(=O)(=O)N3CCOCC3)cc2)csc1=Nc1ccccc1 | -25 | . | 0.9 | -7 | 215* | .
COc1ccc(CCNC(=O)CSc2nc(O)c(C(C)C)c(=O)[nH]2)cc1OC | 13 | . | 0.14 | 1 | 87 | .
CCOC(=O)c1oc2ccccc2c1NC(=O)c1cccc(OC)c1 | -10 | -8 | -0.3 | -11 | 118 | -10
Cc1cc(C(F)F)n2ncc(C(=O)O)c2n1 | -1 | . | 1.1 | -1 | 98 | .
Brc1ccc(-c2cn3cccnc3n2)cc1 | 7 | 38 | 0.36 | -8 | 109 | 53*
COC(=O)c1c(C)[nH]c(C(=O)OCc2ccc(F)cc2)c1C | -17 | 60* | -0.79 | -9 | 117 | 30
O=C(O)CCNc1ccc2c(c1)OCCO2 | -13 | 8 | 0.41 | -21 | 119 | 3
Cc1[nH]c2ccccc2c1SCC(=O)O | -12 | . | 0.56 | -23 | 104 | .
CCOC(=O)C(CSCC(=O)c1ccc(Cl)cc1)NC(=O)OC(C)(C)C (configuration not stated) | 7 | . | 0.97 | 1 | 102 | .
Cc1nc(SCC(=O)c2cccs2)c2oc3ccccc3c2n1 | -5 | . | -2.6 | -2 | 147 | .
COc1ccc(CC(=S)N2CCOCC2)cc1 | . | . | 0.63 | . | . | .
Clc1cc(Cl)c2nc(N3CCCC3)sc2c1 | -16 | 60* | -0.89 | -12 | 110 | 41
CCOC(=O)c1ccc(NC(=O)C2CCCO2)cc1 (configuration not stated) | 3 | 64* | -0.86 | 4 | 109 | 12
Cc1cccc(NC(=O)C2CCN(S(=O)(=O)c3c(C)nn(C)c3C)CC2)n1 | 57* | 0 | . | 2 | 114 | -17
Cc1nc2c(ccc3nc(NC(=O)c4ccc(S(=O)(=O)N(C)C)cc4)sc32)s1 | 12 | 2 | 0.61 | 19 | 241*[fluorescence artefact?] | 17
CC(=O)Nc1ccc(C(=O)CSc2nnc3scc(-c4ccccc4)n23)cc1 | 17 | -2 | 0.62 | 41 | 232*[fluorescence artefact?] | 3
CCOc1ccc(N(CC(=O)NCc2ccco2)S(=O)(=O)c2ccc(OC)c(OC)c2)cc1 | 26 | -6 | 0.04 | 20 | 77 | -8
Cc1c(C)n(C(=O)CSc2nc3ccccc3[nH]2)c2ccccc12 | 21 | . | 0.27 | 55*[fluorescence artefact?] | 17 | .
O=C1Nc2ccccc2C12OCC1(CO2)COC2(OC1)C(=O)Nc1ccccc12 (configuration not stated) | 5 | 2 | -2.8 | 6 | 93 | -7
CSc1ccc(-c2nnn(Cc3ccccn3)n2)cc1 | -3 | 57* | -0.15 | 6 | 109 | 56*
Fc1ccc(CSc2ncnc3c2oc2ccccc23)cc1 | 56*[fluorescence artefact?] | 0 | . | 44 | 192 | -2
c1ccc(-c2nc(NCc3cccnc3)c3oc4ccccc4c3n2)cc1 | -16 | 8 | -3 | -40 | 88 | 15
COC(=O)c1ccc(C(=O)OC)c(NC(=O)COC(=O)CC2CC3CCC2C3)c1 (configuration not stated) | . | . | -0.49 | . | . | .
CN(CC(=O)Nc1c(Cl)cccc1Cl)C(=O)CCCN1C(=O)c2ccccc2C1=O | . | . | 0.08 | . | . | .
SMILES | ERb SRC1 inh | SF-1 act | Pyk2 oligo antag | ERa coact inh | ERa SRC1 pot | RORA act
O=c1[nH]c2ccc(Br)cc2c(-c2ccccc2)c1N1CCOCC1 | 19 | -2 | . | 30 | 429*[fluorescence artefact?] | 7
Cc1cc(C)c(S(=O)(=O)NCc2ccc3c(c2)cc(C)n3C)c(C)c1 | 12 | . | . | 10 | 257*[fluorescence artefact?] | .
O=C(Cc1cccs1)Nc1ccc(S(=O)(=O)N2CCCCC2)cc1 | 84* | 19 | -1.1 | 96*[fluorescence artefact?] | 18 | 14
O=C(O)CC(c1cccc2ccccc12)n1cccc1 (configuration not stated) | 19 | . | 0.13 | 11 | 58 | .
Cc1ccc(OCCNC(=O)c2ccco2)cc1C | 1 | -8 | 0.84 | -3 | 118 | 19
CCC(CC)C(=O)NCc1ccccc1Cl | -8 | -19 | -0.44 | -1 | 107 | 5
Cc1ccc(-n2c(=O)[nH]c3cc(C(=O)NC4CCN(Cc5ccccc5)CC4)ccc3c2=O)cc1 | . | . | -0.08 | . | . | .

High-throughput results deposited in PubChem BioAssay by several laboratories.
